ChEMBL document CHEMBL2346503, “Synthesis and evaluation of novel (18)F-labeled spirocyclic piperidine derivatives as σ1 receptor ligands for positron emission tomography imaging” (J Med Chem, 2013)

Tests used:
[1] = test system: Bone; assay: Biodistribution in ICR mouse bone at 370 kBq, iv after 120 mins by gamma-counting analysis; assay type: ADME, organism-based, Bone element; details: in vivo, 2 h
In short: (§1)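 Male ICR mice (n = 5 per group) got 370 kBq tracer in 0.1 mL saline by iv injection. They were decapitated at 2, 30, 60 or 120 min, and organs were weighed and γ-counted. %ID/g was found against diluted aliquots of the injected dose, decay-corrected, and given as mean ± SD.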

[2] = test system: Muscle tissue; assay: Biodistribution in ICR mouse muscle at 370 kBq, iv after 120 mins by gamma-counting analysis; assay type: ADME, organism-based; details: in vivo, 2 h
In short: (§2)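 Male ICR mice, n = 5 per time point, given the radiotracer in saline (370 kBq, 0.1 mL) by intravenous injection. Killed by decapitation at 2, 30, 60 or 120 min. Organs were excised, weighed and gamma-counted with decay correction. Uptake is expressed as % injected dose per gram of wet tissue against diluted standards of the injected material; stomach and intestine are expressed as % injected dose per organ. Mean ± SD.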

[3] = test system: Stomach; assay: Biodistribution in ICR mouse stomach assessed per organ at 370 kBq, iv after 120 mins by gamma-counting analysis; assay type: ADME, organism-based; details: in vivo, 2 h; in short: as §2
[4] = test system: Intestine; assay: Biodistribution in ICR mouse intestine assessed per organ at 370 kBq, iv after 120 mins by gamma-counting analysis; assay type: ADME, organism-based; details: in vivo, 2 h
In short: (§3)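 Male ICR mice (n = 5) got 370 kBq iv in 0.1 mL saline and were decapitated at 2, 30, 60 or 120 min. Whole intestine was γ-counted and expressed as percent injected dose per organ, decay-corrected, mean ± SD.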

[5] = test system: Kidney; assay: Biodistribution in ICR mouse kidney at 370 kBq, iv after 120 mins by gamma-counting analysis; assay type: ADME, organism-based; details: in vivo, 2 h; in short: as §1
[6] = test system: Lung; assay: Biodistribution in ICR mouse lung at 370 kBq, iv after 120 mins by gamma-counting analysis; assay type: ADME, organism-based; details: in vivo, 2 h; in short: as §1
[7] = test system: Spleen; assay: Biodistribution in ICR mouse spleen at 370 kBq, iv after 120 mins by gamma-counting analysis; assay type: ADME, organism-based; details: in vivo, 2 h; in short: as §2
[8] = test system: Liver; assay: Biodistribution in ICR mouse liver at 370 kBq, iv after 120 mins by gamma-counting analysis; assay type: ADME, organism-based; details: in vivo, 2 h; in short: as §1
[9] = test system: Heart; assay: Biodistribution in ICR mouse heart at 370 kBq, iv after 120 mins by gamma-counting analysis; assay type: ADME, organism-based; details: in vivo, 2 h; in short: as §1
[10] = test system: Brain; assay: Biodistribution in ICR mouse brain at 370 kBq, iv after 120 mins by gamma-counting analysis; assay type: ADME, organism-based; details: in vivo, 2 h; in short: as §1
[11] = test system: Bone; assay: Biodistribution in ICR mouse bone at 370 kBq, iv after 60 mins by gamma-counting analysis; assay type: ADME, organism-based, Bone element; details: in vivo, 1 h; in short: as §1
[12] = test system: Muscle tissue; assay: Biodistribution in ICR mouse muscle at 370 kBq, iv after 60 mins by gamma-counting analysis; assay type: ADME, organism-based; details: in vivo, 1 h; in short: as §2
[13] = test system: Intestine; assay: Biodistribution in ICR mouse intestine assessed per organ at 370 kBq, iv after 60 mins by gamma-counting analysis; assay type: ADME, organism-based; details: in vivo, 1 h; in short: as §3
[14] = test system: Lung; assay: Biodistribution in ICR mouse lung at 370 kBq, iv after 60 mins by gamma-counting analysis; assay type: ADME, organism-based; details: in vivo, 1 h; in short: as §2
[15] = test system: Liver; assay: Biodistribution in ICR mouse liver at 370 kBq, iv after 60 mins by gamma-counting analysis; assay type: ADME, organism-based; details: in vivo, 1 h; in short: as §1
[16] = test system: Heart; assay: Biodistribution in ICR mouse heart at 370 kBq, iv after 60 mins by gamma-counting analysis; assay type: ADME, organism-based; details: in vivo, 1 h; in short: as §1
[17] = test system: Bone; assay: Biodistribution in ICR mouse bone at 370 kBq, iv after 30 mins by gamma-counting analysis; assay type: ADME, organism-based, Bone element; details: in vivo, 0.5 h; in short: as §1
[18] = Ratio of drug uptake from ICR mouse brain to blood after 30 mins; assay type: ADME, tissue-based; details: brain and blood
[19] = test system: Muscle tissue; assay: Biodistribution in ICR mouse muscle at 370 kBq, iv after 30 mins by gamma-counting analysis; assay type: ADME, organism-based; details: in vivo, 0.5 h; in short: as §2
[20] = test system: Intestine; assay: Biodistribution in ICR mouse intestine assessed per organ at 370 kBq, iv after 30 mins by gamma-counting analysis; assay type: ADME, organism-based; details: in vivo, 0.5 h; in short: as §3
[21] = test system: Kidney; assay: Biodistribution in ICR mouse kidney at 370 kBq, iv after 30 mins by gamma-counting analysis; assay type: ADME, organism-based; details: in vivo, 0.5 h; in short: as §1
[22] = test system: Lung; assay: Biodistribution in ICR mouse lung at 370 kBq, iv after 30 mins by gamma-counting analysis; assay type: ADME, organism-based; details: in vivo, 0.5 h; in short: as §1
[23] = test system: Spleen; assay: Biodistribution in ICR mouse spleen at 370 kBq, iv after 30 mins by gamma-counting analysis; assay type: ADME, organism-based; details: in vivo, 0.5 h; in short: as §2
[24] = test system: Liver; assay: Biodistribution in ICR mouse liver at 370 kBq, iv after 30 mins by gamma-counting analysis; assay type: ADME, organism-based; details: in vivo, 0.5 h; in short: as §1
[25] = Ratio of drug uptake from ICR mouse brain to blood after 2 mins; assay type: ADME, tissue-based; details: brain and blood
[26] = test system: Muscle tissue; assay: Biodistribution in ICR mouse muscle at 370 kBq, iv after 2 mins by gamma-counting analysis; assay type: ADME, organism-based; details: in vivo; in short: as §2
[27] = test system: Bone; assay: Biodistribution in ICR mouse bone at 370 kBq, iv after 2 mins by gamma-counting analysis; assay type: ADME, organism-based, Bone element; details: in vivo; in short: as §1
[28] = test system: Intestine; assay: Biodistribution in ICR mouse intestine assessed per organ at 370 kBq, iv after 2 mins by gamma-counting analysis; assay type: ADME, organism-based; details: in vivo; in short: as §3
[29] = test system: Stomach; assay: Biodistribution in ICR mouse stomach assessed per organ at 370 kBq, iv after 2 mins by gamma-counting analysis; assay type: ADME, organism-based; details: in vivo; in short: as §2
[30] = test system: Lung; assay: Biodistribution in ICR mouse lung at 370 kBq, iv after 2 mins by gamma-counting analysis; assay type: ADME, organism-based; details: in vivo; in short: as §1
[31] = test system: Heart; assay: Biodistribution in ICR mouse heart at 370 kBq, iv after 2 mins by gamma-counting analysis; assay type: ADME, organism-based; details: in vivo; in short: as §1
[32] = test system: Brain; assay: Biodistribution in ICR mouse brain at 370 kBq, iv after 2 mins by gamma-counting analysis; assay type: ADME, organism-based; details: in vivo; in short: as §1
[33] = test system: Blood; assay: Biodistribution in ICR mouse blood at 370 kBq, iv after 2 mins by gamma-counting analysis; assay type: ADME, organism-based; details: in vivo; in short: as §1
[34] = Lipophilicity, log D of the compound at pH 7.4 by shake flask method; assay type: physicochemical; details: buffer
In short: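 Shake flask: radiotracer (370 kBq) in 3 mL 1-octanol plus 3 mL 0.05 M sodium phosphate buffer pH 7.4, vortexed 3 min at room temperature, then centrifuged. Both phases were gamma-counted and log D = log(cpm/mL octanol ÷ cpm/mL buffer). The octanol layer was repartitioned until values were consistent. Triplicate, repeated three times.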

[35] = test system: Stomach; assay: Biodistribution in ICR mouse stomach assessed per organ at 370 kBq, iv after 60 mins by gamma-counting analysis in presence of haloperidol relative to control; assay type: ADME, organism-based; details: in vivo, 1 h
In short: (§4)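 Male ICR mice, n = 5 per group, received saline (0.1 mL) or haloperidol (0.1 mL, 1.0 mg/kg) via tail vein 5 min before the radiotracer (370 kBq, 0.1 mL, iv). Killed by decapitation at 60 min. Tissues were excised, weighed and gamma-counted. Values are % ID/g (stomach as % ID/organ) and percent change versus saline controls, compared by two-tailed independent Student's t test, p ≤ 0.05.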

[36] = test system: Spleen; assay: Biodistribution in ICR mouse spleen at 370 kBq, iv after 60 mins by gamma-counting analysis in presence of haloperidol relative to control; assay type: ADME, organism-based; details: in vivo, 1 h; in short: as §4
[37] = test system: Liver; assay: Biodistribution in ICR mouse liver at 370 kBq, iv after 60 mins by gamma-counting analysis in presence of haloperidol relative to control; assay type: ADME, organism-based; details: in vivo, 1 h
In short: (§5)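 Male ICR mice (n = 5) got saline or haloperidol (0.1 mL, 1.0 mg/kg) via tail vein 5 min before 370 kBq tracer iv. Tissues were taken 60 min later and γ-counted as %ID/g (intestine as %ID/organ). Control and blocked groups were compared by two-tailed independent Student's t test, p ≤ 0.05.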

[38] = test system: Heart; assay: Biodistribution in ICR mouse heart at 370 kBq, iv after 60 mins by gamma-counting analysis in presence of haloperidol relative to control; assay type: ADME, organism-based; details: in vivo, 1 h; in short: as §5

Row | Drug uptake [1] | Drug uptake [2] | Drug uptake [3] | Drug uptake [4] | Drug uptake [5] | Drug uptake [6] | Drug uptake [7] | Drug uptake [8] | Drug uptake [9] | Drug uptake [10] | Drug uptake [11] | Drug uptake [12] | Drug uptake [13] | Drug uptake [14] | Drug uptake [15] | Drug uptake [16] | Drug uptake [17] | Kp at 0.5 h [18] | Drug uptake [19] | Drug uptake [20] | further results | Structure (SMILES)
1 | 6.13 % ID/g | 4.01 % ID/g | 0.89 %ID | 7.17 %ID | 9.55 % ID/g | 16.2 % ID/g | 9.09 % ID/g | 13.6 % ID/g | 8.54 % ID/g | 8.99 % ID/g | 4.27 % ID/g | 4.41 % ID/g | 7.81 %ID | 25.21 % ID/g | 13.87 % ID/g | 10.74 % ID/g | 3.3 % ID/g | 12.9 | 4.59 % ID/g | 8.02 %ID | Drug uptake [21]: 13.16 % ID/g; Drug uptake [22]: 25.89 % ID/g; Drug uptake [23]: 8.2 % ID/g; Drug uptake [24]: 15.3 % ID/g; Kp at 2 min [25]: 4.7; Drug uptake [26]: 5.45 % ID/g; Drug uptake [27]: 2.74 % ID/g; Drug uptake [28]: 6.62 %ID; Drug uptake [29]: 1.45 %ID; Drug uptake [30]: 47.91 % ID/g; Drug uptake [31]: 21.71 % ID/g; Drug uptake [32]: 8.07 % ID/g; Drug uptake [33]: 1.71 % ID/g; logD [34]: 2.41; Drug uptake [35]: 208%; Drug uptake [36]: 5%; Drug uptake [37]: -64%; Drug uptake [38]: -61% | [18F]CCOc1ccc(CN2CCC3(CC2)OCc2ccccc23)cc1
2 | 5.28 % ID/g | 2.62 % ID/g | 2.03 %ID | 4.04 %ID | 3.96 % ID/g | 3.16 % ID/g | 3.91 % ID/g | 4.14 % ID/g | 3.25 % ID/g | 3.91 % ID/g | 4.51 % ID/g | 2.64 % ID/g | 4.68 %ID | 3.73 % ID/g | 6.32 % ID/g | 3.43 % ID/g | 4.1 % ID/g | 1.8 | 2.42 % ID/g | 6.72 %ID | Drug uptake [21]: 5.09 % ID/g; Drug uptake [22]: 4.46 % ID/g; Drug uptake [23]: 7.64 % ID/g; Drug uptake [24]: 8.67 % ID/g; Kp at 2 min [25]: 2.9; Drug uptake [26]: 3.22 % ID/g; Drug uptake [27]: 3.38 % ID/g; Drug uptake [28]: 6.21 %ID; Drug uptake [29]: 2.19 %ID; Drug uptake [30]: 20.68 % ID/g; Drug uptake [31]: 7.69 % ID/g; Drug uptake [32]: 5.79 % ID/g; Drug uptake [33]: 1.97 % ID/g; logD [34]: 1.9; Drug uptake [35]: 28%; Drug uptake [36]: -32%; Drug uptake [37]: -36%; Drug uptake [38]: 17% | [18F]CCOCCOCCOc1ccc(CN2CCC3(CC2)OCc2ccccc23)cc1
